Measured values taken from ChEMBL document CHEMBL1154522, “Aryl sulfamates are broad spectrum inactivators of sulfatases: effects on sulfatases from various sources” (Bioorg Med Chem Lett, 2009).

How the values were obtained:
[1] = Inhibition of abalone entrails type 8 recombinant sulfatase expressed in Escherichia coli by slow phase inactivation; parameters: species or system Haliotis corrugata
Arylsulfatase = Arylsulfatase (Pseudomonas aeruginosa (strain ATCC 15692 / PAO1 / 1C / PRS 101 / LMG12228), UniProt P51691); test: Inhibition of Pseudomonas aeruginosa recombinant arylsulfatase A expressed in Escherichia coli
Sequence of Arylsulfatase (P51691 whole entry): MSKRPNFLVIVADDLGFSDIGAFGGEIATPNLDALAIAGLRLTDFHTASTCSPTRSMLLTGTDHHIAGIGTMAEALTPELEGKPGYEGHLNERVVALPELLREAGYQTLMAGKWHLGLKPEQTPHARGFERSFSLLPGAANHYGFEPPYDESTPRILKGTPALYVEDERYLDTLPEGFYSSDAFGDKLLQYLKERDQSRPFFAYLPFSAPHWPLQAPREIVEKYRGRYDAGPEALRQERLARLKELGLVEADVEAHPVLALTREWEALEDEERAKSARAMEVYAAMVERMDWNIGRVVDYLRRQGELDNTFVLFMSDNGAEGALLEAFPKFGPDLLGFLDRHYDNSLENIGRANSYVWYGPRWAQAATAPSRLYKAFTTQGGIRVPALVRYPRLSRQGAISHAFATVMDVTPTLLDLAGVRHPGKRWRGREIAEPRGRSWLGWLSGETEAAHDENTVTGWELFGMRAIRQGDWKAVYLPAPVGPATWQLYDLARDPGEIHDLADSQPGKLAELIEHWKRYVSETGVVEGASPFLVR

[2] = Inhibition of Helix pomatia type H1 recombinant sulfatase expressed in Escherichia coli
Method in brief: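 Snail sulfatase incubated at pH 7 with 0–500 µM 3-nitrophenyl sulfamate; residual activity plotted semi-logarithmically against time, and pseudo-first-order rates replotted against inactivator concentration to fit Ki and kinact (E + I ⇌ E·I → E–P).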

[3] = Inhibition of abalone entrails type 8 recombinant sulfatase expressed in Escherichia coli by fast phase inactivation; parameters: species or system Haliotis corrugata
[4] = Chemical decomposition at pH 7 after 15 mins; settings: buffer
[5] = Inhibition of Patella vulgata type 5 recombinant sulfatase expressed in Escherichia coli
Method in brief: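 Limpet sulfatase at pH 7 with 0–12.5 mM sulfamate; semi-logarithmic plots of residual activity over time, inactivation rates replotted against concentration to give Ki and kinact.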

[6] = Dissociation constant, pKa of the compound; assay type: physicochemical

| Ki (Arylsulfatase) | decomposed at 0.25 h [4] | pKa [6] | Compound | Ki [1] | Ki [2] | Ki [3] | Ki [5] |
| --- | --- | --- | --- | --- | --- | --- | --- |
| 0.13 µM | 4.2% |  | NS(=O)(=O)Oc1cccc([N+](=O)[O-])c1 | 5000 µM | 35 µM | 1600 µM | 980 µM |
|  |  | 7.14 | O=[N+]([O-])c1ccc(OS(=O)(=O)O)cc1 |  |  |  |  |
